Assay results from different studies.
Lines come from different studies, so protocols differ.

| Structure (SMILES) | target or system | test | system | conditions | measurement | result |
| --- | --- | --- | --- | --- | --- | --- |
| O=C(O)CCCOc1ccc(F)cc1-c1cc(-c2ccccc2C(F)(F)F)n(-c2ccccc2)n1 | – | general toxicity | rat | intravenous, 25 µg/kg, single dose | NOAEL | ≥ 0.025 mg/kg |
| CC(C)CC(=O)OC[C@H]1O[C@@](C#N)(c2ccc3c(N)ncnn23)[C@H](O)[C@@H]1O | – | metabolic stability | dog, plasma | 5 µM | half-life | > 3.1 h |
| COC(=O)C=Cc1ccc(OC(C)=O)c(OC(C)=O)c1 | HaCaT | cell growth or viability, MTT | – | 24 h | CC50 | 201 µM |
| Cc1ncc2n1-c1ccc(Cl)cc1C(c1ccccc1F)=NC2 | – | metabolic stability | dog, hepatocytes | – | half-life | 0.616 h |
| COc1cc(C2C3=C(COC3=O)N(CCO)c3cc4c(cc32)CCC4)cc(OC)c1OC (centres unmarked) | – | general toxicity | female Sprague-Dawley rat | intraperitoneal, single dose | MTD | ≥ 400 mg/kg |
| Cc1ccc2cc(N3CCC4(O)C(=O)c5cc(C)c(C)cc5N=C34)ccc2n1 (centres unmarked) | – | general toxicity | rat | intravenous, multiple doses | NOAEL | ≥ 20 mg/kg |
| CC(=O)Oc1ccc(C=CC(=O)O)cc1OC(C)=O | HaCaT | cell growth or viability, MTT | – | 24 h | CC50 | > 250 µM |
| CC(=O)c1c(C)c2cnc(Nc3ccc(C4CCN(CCS(C)(=O)=O)CC4)cn3)nc2n(C2CCCC2)c1=O | – | metabolic stability | dog, liver S9 | – | half-life | 1.72 h |
